Structures are written as SMILES.

One may read the inhibition in vivo as how much of the control response was suppressed. For orientation: inhibition means the relative decrease from the control value, in per cent. One may read the IC50 as the midpoint of a concentration-inhibition curve.

One data set relates to Cavia porcellus. In words: Analgesic activity in Dunkin Hartley guinea pig hyperalgesia pain model assessed as inhibition of LPS-induced thermal hyperalgesia at 10 mg/kg, po qd administered 1 hr prior to LPS stimulation measured after 4.5 hrs by plantar test relative to control. Type of data set: functional. The gist of the method:
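LPS was injected into the guinea pig plantar to induce thermal hyperalgesia, and compound was given orally. Response is expressed as % hyperalgesia, with a saline-injected naive group as 0% and the vehicle-treated LPS group as 100%. Values are mean ± SEM, n = 8 per dose group.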

In another data set the target is Cytochrome P450 2D6 (Homo sapiens, UniProt P10635). In words: Inhibition of CYP2D6 in human liver microsomes at 1 uM measured after 20 mins in presence of NADPH by LC/MS/MS analysis. Type of data set: ADME. The gist of the method: (§1)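 CYP isoforms 1A2, 2D6, 3A4, 2C9 and 2C19 were tested at 1 and 10 µM. Results are % inhibition compared with a no-inhibitor control, run in triplicate.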
Background: Liver microsomes are vesicles of endoplasmic reticulum, rich in cytochrome P450 enzymes.

The nature of data set [1]: Metabolic stability in rat liver microsomes assessed as parent compound remaining at 1 uM after 60 mins in presence of NADPH by LC/MS/MS analysis. The data set is classed as ADME, microsome. Conditions: read-out: Stability; call rule not given here. The gist of the method: (§2)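 Compound at 1.0 µM was incubated with liver microsomes (1.0 mg/mL protein) at 37 °C for 60 min. Samples were analysed by LC/MS/MS as % parent remaining. Run in triplicate.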

The next data set addresses Cytochrome P450 2C9 (Homo sapiens, UniProt P11712). In words: Inhibition of CYP2C9 in human liver microsomes at 1 uM measured after 20 mins in presence of NADPH by LC/MS/MS analysis. Type of data set: ADME. Put shortly:
as §1

Another data set concerns the target CYP2C9 (Homo sapiens, UniProt P11712). Put plainly: Inhibition of CYP2C9 in human liver microsomes at 10 uM measured after 20 mins in presence of NADPH by LC/MS/MS analysis relative to control. Type of data set: ADME. The gist of the method:
as §1

Data set [2] concerns the target T1, Prostaglandin E synthase (Homo sapiens, UniProt O14684).
T1 sequence (O14684 whole entry): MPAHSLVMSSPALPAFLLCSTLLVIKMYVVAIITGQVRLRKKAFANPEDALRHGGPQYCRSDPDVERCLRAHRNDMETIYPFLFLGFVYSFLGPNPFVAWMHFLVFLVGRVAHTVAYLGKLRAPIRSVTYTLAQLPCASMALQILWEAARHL
Put plainly: Inhibition of recombinant human mPGES-1 expressed in CHO cells assessed as reduction in PGE2 formation using PGH2 a substrate preincubated for 10 mins followed by substrate addition measured after 1 min. Type of data set: cell-based. Put shortly: (§3)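 mPGES-1 enzyme inhibition. % inhibition values are means of two experiments in duplicate. IC50 values were derived from graphs of at least two experiments in duplicate.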

The nature of data set [3]: Metabolic stability in Guinea pig liver microsomes assessed as parent compound remaining at 1 uM after 60 mins in presence of NADPH by LC/MS/MS analysis. The data set is classed as ADME, Cavia porcellus, microsome. Conditions: read-out: Stability. The gist of the method: as §2
For another data set, the target named is CYP2D6 (Homo sapiens, UniProt P10635). Put plainly: Inhibition of CYP2D6 in human liver microsomes at 10 uM measured after 20 mins in presence of NADPH by LC/MS/MS analysis relative to control. Type of data set: ADME. Conditions: liver microsomes. The gist of the method: as §1
Data set [4] addresses T2, COX2 (Homo sapiens, UniProt P35354).
T2 sequence (P35354 whole entry): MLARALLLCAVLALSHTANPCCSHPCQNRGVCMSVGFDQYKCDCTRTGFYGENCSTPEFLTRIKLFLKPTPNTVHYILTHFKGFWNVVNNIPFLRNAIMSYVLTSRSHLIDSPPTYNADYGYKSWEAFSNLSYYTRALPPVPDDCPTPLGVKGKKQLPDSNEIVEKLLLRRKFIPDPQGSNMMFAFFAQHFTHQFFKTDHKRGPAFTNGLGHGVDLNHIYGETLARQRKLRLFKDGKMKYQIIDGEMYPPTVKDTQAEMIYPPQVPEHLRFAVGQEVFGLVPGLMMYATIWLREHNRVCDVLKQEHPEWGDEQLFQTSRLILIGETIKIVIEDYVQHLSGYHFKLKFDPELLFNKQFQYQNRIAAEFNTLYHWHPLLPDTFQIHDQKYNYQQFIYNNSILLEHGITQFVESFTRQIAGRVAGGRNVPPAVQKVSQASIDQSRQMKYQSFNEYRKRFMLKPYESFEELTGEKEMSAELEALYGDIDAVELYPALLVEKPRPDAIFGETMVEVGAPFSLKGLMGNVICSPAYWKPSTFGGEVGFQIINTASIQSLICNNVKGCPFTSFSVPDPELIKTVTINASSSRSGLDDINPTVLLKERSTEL
In words: Inhibition of recombinant human N-terminal His-tagged COX2 expressed in baculovirus infected Sf21 insect cells assessed as decrease in PGE2 release at 1 uM using arachidonic acid as substrate preincubated for 15 mins followed by arachidonic acid addition measured after 5 mins relative to control. Conditions: probe arachidonic acid.

The target in another data set is Cytochrome P450 3A4 (Homo sapiens, UniProt P08684). Put plainly: Inhibition of CYP3A4 in human liver microsomes at 1 uM measured after 20 mins in presence of NADPH by LC/MS/MS analysis. Type of data set: ADME. Put shortly:
as §1

The target in a further data set is T3, Cytochrome P450 1A2 (Homo sapiens, UniProt P05177).
T3 sequence (P05177 whole entry): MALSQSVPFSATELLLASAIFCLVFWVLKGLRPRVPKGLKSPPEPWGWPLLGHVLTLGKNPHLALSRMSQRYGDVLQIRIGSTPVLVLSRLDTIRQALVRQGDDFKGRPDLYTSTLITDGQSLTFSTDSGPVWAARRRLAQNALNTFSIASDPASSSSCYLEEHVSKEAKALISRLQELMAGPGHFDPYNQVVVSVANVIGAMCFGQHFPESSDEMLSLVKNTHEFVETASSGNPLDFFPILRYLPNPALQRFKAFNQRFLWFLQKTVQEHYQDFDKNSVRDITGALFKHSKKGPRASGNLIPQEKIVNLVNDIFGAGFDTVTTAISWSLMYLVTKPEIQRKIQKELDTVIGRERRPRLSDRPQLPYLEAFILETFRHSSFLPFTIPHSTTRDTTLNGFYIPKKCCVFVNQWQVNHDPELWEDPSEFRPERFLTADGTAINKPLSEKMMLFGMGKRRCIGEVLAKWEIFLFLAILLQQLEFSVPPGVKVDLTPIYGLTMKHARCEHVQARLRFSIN
Put plainly: Inhibition of CYP1A2 in human liver microsomes at 1 uM measured after 20 mins in presence of NADPH by LC/MS/MS analysis. Type of data set: ADME. Put shortly:
as §1

The target in data set [5] is T2, COX2. Put plainly: Inhibition of recombinant human N-terminal His-tagged COX2 expressed in baculovirus infected Sf21 insect cells assessed as decrease in PGE2 release at 10 uM using arachidonic acid as substrate preincubated for 15 mins followed by arachidonic acid addition measured after 5 mins relative to control. Conditions: probe arachidonic acid.
Data set [6] can be described thus: Metabolic stability in human liver microsomes assessed as parent compound remaining at 1 uM after 60 mins in presence of NADPH by LC/MS/MS analysis. The data set is classed as ADME, microsome. Conditions: read-out: Stability. The gist of the method: as §2
Data set [7] has as its target T1, Prostaglandin E synthase. Put plainly: Inhibition of mPGES-1 in human A549 cells assessed as decrease in IL1beta induced PGE2 release preincubated for 30 mins followed by IL-1beta addition after 16 to 20 hrs by HTRF method. Type of data set: cell-based.
Data set [8] deals with Prostaglandin G/H synthase 1 (Homo sapiens, UniProt P23219). In words: Inhibition of COX1 in human U937 cells assessed as decrease in PGE2 release using arachidonic acid as substrate preincubated for 15 mins followed by arachidonic acid addition measured after 5 mins. The data set is classed as cell-based.
Data set [9] has as its target T4, Prostaglandin E synthase (Homo sapiens) (UniProt O14684).
T4 sequence (whole entry): T1 sequence (O14684 whole entry)
Put plainly: Inhibition of recombinant human mPGES-1 expressed in CHO cells assessed as reduction in PGE2 formation at 10 uM using PGH2 a substrate preincubated for 10 mins followed by substrate addition measured after 1 min relative to control. Type of data set: cell-based. The gist of the method: as §3

Data set [10] concerns the target T4, Prostaglandin E synthase (Homo sapiens). Put plainly: Inhibition of recombinant human mPGES-1 expressed in CHO cells assessed as reduction in PGE2 formation at 1 uM using PGH2 a substrate preincubated for 10 mins followed by substrate addition measured after 1 min relative to control. Type of data set: cell-based. The gist of the method: as §3
Data set [11] addresses T5, Prostaglandin G/H synthase 2 (Homo sapiens, UniProt P35354).
T5 sequence (P35354 whole entry): T2 sequence (P35354 whole entry)
In words: Inhibition of recombinant human N-terminal His-tagged COX2 expressed in baculovirus infected Sf21 insect cells assessed as decrease in PGE2 release using arachidonic acid as substrate preincubated for 15 mins followed by arachidonic acid addition measured after 5 mins.

Another data set concerns the target Cytochrome P450 2C19 (Homo sapiens, UniProt P33261). In words: Inhibition of CYP2C19 in human liver microsomes at 1 uM measured after 40 mins in presence of NADPH by LC/MS/MS analysis. Type of data set: ADME. Put shortly:
as §1

Another data set concerns the target CYP3A4 (Homo sapiens, UniProt P08684). In words: Inhibition of CYP3A4 in human liver microsomes at 10 uM measured after 20 mins in presence of NADPH by LC/MS/MS analysis relative to control. The data set is classed as ADME. The gist of the method: as §1

Cytochrome P450 2D6, sequence (P10635 whole entry, canonical isoform): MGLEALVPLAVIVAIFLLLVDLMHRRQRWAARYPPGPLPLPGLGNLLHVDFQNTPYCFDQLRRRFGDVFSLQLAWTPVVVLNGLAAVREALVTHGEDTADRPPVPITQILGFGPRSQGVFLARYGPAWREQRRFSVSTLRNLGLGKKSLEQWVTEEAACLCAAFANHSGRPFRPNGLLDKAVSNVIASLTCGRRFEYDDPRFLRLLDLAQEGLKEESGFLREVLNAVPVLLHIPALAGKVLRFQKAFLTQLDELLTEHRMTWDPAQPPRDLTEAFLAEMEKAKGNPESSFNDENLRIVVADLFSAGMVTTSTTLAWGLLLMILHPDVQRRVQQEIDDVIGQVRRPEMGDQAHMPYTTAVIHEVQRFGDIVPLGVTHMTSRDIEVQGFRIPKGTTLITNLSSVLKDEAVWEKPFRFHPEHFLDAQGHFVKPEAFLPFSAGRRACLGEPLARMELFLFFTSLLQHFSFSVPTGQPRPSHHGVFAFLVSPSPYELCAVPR
CYP2D6, sequence (P10635 whole entry): as the sequence (P10635 whole entry, canonical isoform) above
Cytochrome P450 2C9, sequence (P11712 whole entry): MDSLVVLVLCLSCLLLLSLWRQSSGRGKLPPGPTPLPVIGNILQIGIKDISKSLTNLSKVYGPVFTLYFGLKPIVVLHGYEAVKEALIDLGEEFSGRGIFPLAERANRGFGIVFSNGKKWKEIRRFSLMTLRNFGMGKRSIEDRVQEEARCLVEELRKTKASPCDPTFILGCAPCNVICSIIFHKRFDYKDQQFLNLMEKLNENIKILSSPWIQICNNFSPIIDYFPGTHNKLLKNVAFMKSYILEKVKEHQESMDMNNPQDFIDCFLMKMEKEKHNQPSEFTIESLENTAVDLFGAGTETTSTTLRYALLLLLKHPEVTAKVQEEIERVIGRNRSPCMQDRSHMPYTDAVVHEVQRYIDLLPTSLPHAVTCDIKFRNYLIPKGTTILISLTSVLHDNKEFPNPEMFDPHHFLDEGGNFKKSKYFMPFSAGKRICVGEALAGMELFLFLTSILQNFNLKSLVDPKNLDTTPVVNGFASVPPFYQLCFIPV
CYP2C9, sequence (P11712 whole entry): as above
Cytochrome P450 3A4, sequence (P08684 whole entry): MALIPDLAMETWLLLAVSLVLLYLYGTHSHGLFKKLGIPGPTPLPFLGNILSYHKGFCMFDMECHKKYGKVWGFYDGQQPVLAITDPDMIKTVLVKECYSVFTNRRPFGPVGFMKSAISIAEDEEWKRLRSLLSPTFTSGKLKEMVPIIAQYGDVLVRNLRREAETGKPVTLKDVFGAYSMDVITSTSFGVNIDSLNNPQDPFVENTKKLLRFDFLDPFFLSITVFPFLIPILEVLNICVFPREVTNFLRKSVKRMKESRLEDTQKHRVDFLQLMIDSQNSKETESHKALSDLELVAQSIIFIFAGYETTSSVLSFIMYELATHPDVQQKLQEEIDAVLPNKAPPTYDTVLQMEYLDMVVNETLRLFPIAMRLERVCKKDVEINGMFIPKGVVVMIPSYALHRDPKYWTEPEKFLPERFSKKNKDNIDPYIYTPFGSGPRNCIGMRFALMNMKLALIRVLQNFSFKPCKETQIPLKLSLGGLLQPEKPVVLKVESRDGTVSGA
CYP3A4, sequence (P08684 whole entry): as above
Cytochrome P450 2C19, sequence (P33261 whole entry): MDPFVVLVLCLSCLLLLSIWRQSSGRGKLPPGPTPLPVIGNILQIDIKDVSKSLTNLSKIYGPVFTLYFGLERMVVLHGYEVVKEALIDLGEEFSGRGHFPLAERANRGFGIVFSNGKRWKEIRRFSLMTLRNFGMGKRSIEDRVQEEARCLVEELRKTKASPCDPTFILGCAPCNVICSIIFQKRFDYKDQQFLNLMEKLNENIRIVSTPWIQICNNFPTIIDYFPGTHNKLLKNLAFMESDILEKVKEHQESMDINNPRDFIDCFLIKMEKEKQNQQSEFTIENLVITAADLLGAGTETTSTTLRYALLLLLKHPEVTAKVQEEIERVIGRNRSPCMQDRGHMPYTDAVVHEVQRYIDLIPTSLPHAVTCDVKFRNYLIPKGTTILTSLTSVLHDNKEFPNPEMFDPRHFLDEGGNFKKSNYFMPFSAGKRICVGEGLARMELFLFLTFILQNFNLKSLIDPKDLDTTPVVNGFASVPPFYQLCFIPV
Prostaglandin G/H synthase 1, sequence (P23219 whole entry): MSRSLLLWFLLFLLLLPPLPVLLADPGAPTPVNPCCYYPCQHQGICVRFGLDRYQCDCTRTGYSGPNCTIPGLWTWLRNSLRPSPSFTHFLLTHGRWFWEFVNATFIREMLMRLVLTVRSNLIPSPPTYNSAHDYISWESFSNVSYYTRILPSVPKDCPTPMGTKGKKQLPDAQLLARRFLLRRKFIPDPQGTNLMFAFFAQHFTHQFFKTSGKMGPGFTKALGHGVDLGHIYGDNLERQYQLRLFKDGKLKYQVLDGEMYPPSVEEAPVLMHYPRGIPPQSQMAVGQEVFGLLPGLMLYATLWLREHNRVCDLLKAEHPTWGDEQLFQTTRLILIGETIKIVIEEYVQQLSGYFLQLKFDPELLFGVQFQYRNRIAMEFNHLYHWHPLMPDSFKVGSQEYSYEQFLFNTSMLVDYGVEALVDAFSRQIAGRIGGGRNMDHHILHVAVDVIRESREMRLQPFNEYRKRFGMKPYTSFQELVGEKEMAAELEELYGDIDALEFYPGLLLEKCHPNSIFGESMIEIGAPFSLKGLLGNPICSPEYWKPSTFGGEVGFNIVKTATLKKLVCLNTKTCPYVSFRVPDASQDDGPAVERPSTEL

As to `O=C(O)Cc1ccccc1Nc1c(Cl)cccc1Cl` [DICLOFENAC], the inhibition in vivo at 10 mg/kg with Cavia porcellus is 80%.

Take `CC1(C)Oc2cc(-c3cccc(C(F)(F)F)c3)ccc2-c2[nH]c(-c3c(F)cccc3Cl)nc21`: the “inhibition (INH)” value on Cytochrome P450 2D6, at Cytochrome P450 2C9, on Cytochrome P450 3A4, at Cytochrome P450 1A2 and at Cytochrome P450 2C19 was “Not Active” throughout. The remaining at 1 h, 1 µM in [1] was 99%; in data set [3], 93%; in [6] it was 89%. Also, the results for the inhibition at 20 min, 10 µM at CYP2C9, on CYP2D6 and at CYP3A4 were 35%, 56% and 37%, respectively. For the same compound, the IC50 was 92.9 nM at Prostaglandin E synthase [2], 616 nM on Prostaglandin E synthase [7], 8350 nM in [8] and over 10000 nM in [11]. The inhibition at 5 min, 1 µM on COX2 [4] stood at 2.65%. Further, the inhibition at 5 min, 10 µM at COX2 [5] is 27.4%. The inhibition was 94.6% in data set [9] and 91.4% in data set [10].

Turning to `CC1(C)Oc2cc(C#Cc3ccccc3C(F)(F)F)ccc2-c2nc(-c3c(C#N)cccc3C#N)[nH]c21`, the “inhibition (INH)” value on Cytochrome P450 2D6, on Cytochrome P450 2C9, on Cytochrome P450 3A4, on Cytochrome P450 1A2 and at Cytochrome P450 2C19 was “Not Active” throughout. Further, the values for the inhibition at 20 min, 10 µM at CYP2C9, at CYP2D6 and on CYP3A4 were 32%, 29% and 24%, respectively. In addition, the IC50 on Prostaglandin E synthase [2] was determined as 15.9 nM; at Prostaglandin E synthase [7], 298 nM. Further, the remaining at 1 h, 1 µM in data set [3] worked out at 100%; in data set [6], 81%.

The record behind these values is ChEMBL document CHEMBL4028818, “Tricyclic 4,4-dimethyl-3,4-dihydrochromeno[3,4-d]imidazole derivatives as microsomal prostaglandin E2 synthase-1 (mPGES-1) inhibitors: SAR and in vivo efficacy in hyperalgesia pain model” (Bioorg Med Chem Lett, 2017).
